High-throughput results deposited in PubChem BioAssay by several laboratories.
An excerpt weighted towards active compounds, which were near 2.1% of everything screened.
m-calpain inh: inhibitors of pig calpain II, primary screen, biochemical, fluorogenic peptide substrate, 1536-well; purified calpain II, 30 min; inhibition, % at 16 µM; 220,000 tested, 0.37% active; AID 1236, 2008;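 active means inhibition above about 50%, limit read from the data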
Wee1 stabilizer: Wee1 degradation inhibitors, primary screen, cell-based, HeLa, Wee1K328M-luciferase, luminescence; HeLa Luc-Wee1K328M stability; 100% = proteasome inhibitor MG132 effect; 220,000 tested, 1.2% active; reporter increase, % at 5 µM; AID 1321, 2008; Wee1-like protein kinase (Homo sapiens), P30291;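 active means activation above the mean of all tested compounds plus 3 SD, set per screening run, cut at about 8.8% in these data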;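 further: cells exposed to compound for 20 h before luminescence read; 0% = DMSO alone and 100% = MG132 at 30 µM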
TNF necrop inh: inhibitors of TNF-alpha triggered necroptosis, primary screen, cell-based, Jurkat FADD-/-, single concentration; Jurkat FADD-/- TNF necroptosis rescue, ATP luminescence, 24 h; 0 = TNF only, 100 = no-TNF cells; activation (protection from cell death), % at 10 µM; 220,000 tested, 0.068% active;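 active means activation, meaning protection from cell death, of at least 50% relative to plate controls; inactive means activation below 50%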;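 further: necroptosis triggered by 40 ng/mL TNF-alpha added together with compound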
RBBP9 inhibitor: human RBBP9 inhibitors, primary screen, biochemical, fluorescence polarization, FP-Rh probe, HTS. Serine hydrolase RBBP9 (Homo sapiens), O75884. recombinant RBBP9. inhibition, % at 7.94 µM. 220,000 tested, 0.2% active;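 active means inhibition above the campaign mean of all tested compounds plus 3 SD, cut at about 14% in these data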;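 further: plate controls were DMSO wells with RBBP9 for no effect and wells lacking RBBP9 protein for full effect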
Target sequence (O75884 whole entry, looked up): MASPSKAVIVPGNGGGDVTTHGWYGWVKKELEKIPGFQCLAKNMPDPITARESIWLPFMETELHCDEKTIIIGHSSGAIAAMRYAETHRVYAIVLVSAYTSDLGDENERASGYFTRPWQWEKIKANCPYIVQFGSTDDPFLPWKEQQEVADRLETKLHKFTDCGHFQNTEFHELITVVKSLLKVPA
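Test system: recombinant human RBBP9. Quantity: 2.5 µM RBBP9 dispensing solution, before mixing. Detection: FP readout at 525/598 nm. Reagent: Serine-hydrolase probe FP-Rh, 375 nM pre-mixing. Measure: % inhibition. Control set: DMSO-treated enzyme wells and wells lacking RBBP9. Buffer or medium: Tris-NaCl-Pluronic buffer, pH 8.0. Times: preincubation 30 min plus labeling 45 min at 25 °C.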
Pf gametocyte: late stage P. falciparum gametocyte viability inhibitors, primary screen, ATP luminescence, HTS. P. falciparum stage V gametocytes, 24 h. inhibition, % at 10.9 µM. 150,000 tested, 0.065% active. AID 743093, 2013;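 active means inhibition above the mean plus 3 SD of compounds within the control limits, set per campaign, cut at about 38% in these data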;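 further: 0% = DMSO wells and 100% = medium only without gametocytes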
zVAD death inh: inhibitors of zVAD-triggered necroptosis, primary screen, L929 cells; 220,000 tested, 0.38% active; L929 zVAD necroptosis rescue, ATP luminescence, 24 h; with zVAD 60 µM; viability rescue, % at 10 µM; AID 1377, 2008;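 active means activation, scaled between plate controls, above about 75%, limit read from the data; inactive means activation under that limit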;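 further: 0% = zVAD with DMSO and 100% = DMSO alone without zVAD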
The depositor's hits bear a star; i = inactive; / = no result shown.

SMILES | m-calpain inh | Wee1 stabilizer | TNF necrop inh | RBBP9 inhibitor | Pf gametocyte | zVAD death inh
Cc1cc(C)c(NC(=O)C2CSCCS2)c(C)c1 (stereo not drawn) | -8 | -4 | -1 | 4 | / | 0
COc1cccc(/C=N/NC(=O)CO/N=C(\C)c2cccs2)c1OC | -114 | 10* | -1 | 7 | 19 | 1
COc1ccc(C2CC(=O)C=C(NCc3ccc4c(c3)OCO4)C2)cc1 (stereo not drawn) | 4 | -2 | -1 | -7 | 20 | -1
CC(=O)c1cccc(CN2CCCC(CCC(=O)NCc3ccc(F)c(F)c3)C2)c1 (stereo not drawn) | 3 | -2 | 3 | 4 | 11 | 0
COc1cc(OC)cc(-c2c(C#Cc3ccsc3)c3cc(-c4cccc5[nH]ccc45)ccc3n2C)c1 | / | / | / | / | -9 | /
CC1=NN(c2ccccc2)C(=O)/C1=C\c1c(C)[nH]n(-c2ccccc2)c1=O | -36 | 16* | -1 | -3 | 1 | 0
CC(=O)c1ccc(NC(=O)C(C)OC(=O)c2ccc(NS(=O)(=O)c3ccc(F)c(F)c3)cc2)cc1 (stereo not drawn) | -53 | 0 | 3 | -9 | / | 15
Cc1csc(NC(=O)c2ccccc2)n1 | / | / | / | / | 2 | /
CC(CNC(=S)Nc1cc(F)cc(F)c1)CSc1ccc(Cl)cc1 (stereo not drawn) | 48 | -3 | 1 | -7 | 7 | 3
O=C1NC(=S)S/C1=C\c1ccc(SCc2ccco2)o1 | 52* | 1 | -3 | 7 | / | 1
O=[N+]([O-])c1ccc(N2CCN(C(=S)Nc3ccc(F)cc3F)CC2)cc1 | 4 | 9.2* | 1 | 1 | -36 | 0
Cc1c(NS(=O)(=O)c2ccc(C(=O)NCc3ccccc3)cc2)c(=O)n(-c2ccccc2)n1C | -21 | 3 | 0 | -5 | 8 | 2
CC(C)n1c(NCc2cccs2)nc2ccccc21 | -8 | 8.8* | 1 | -6 | / | 0
CCOC(=O)C1=C(C)N(CCCC(=O)O)C(=O)NC1c1ccccc1Cl (stereo not drawn) | / | / | / | / | 9 | /
S=c1nc(-c2sccc2OCc2ccc(Cl)cc2Cl)[nH][nH]1 | 93* | -3 | -4 | -15 | / | -1
O=C(Nc1nc(=O)[nH]s1)c1ccccc1 | 57* | 3 | 1 | -3 | -19 | 0
O=C1NC[C@H](Cc2ccc(O)cc2)N(CC2CCCCC2)C1=O | -10 | / | 0 | / | / | 0
Cc1ccccc1NS(=O)(=O)c1ccc(OCC(=O)NCc2ccccn2)cc1 | 24 | 2 | 0 | -2 | -17 | -1
COc1cnc(SCc2c(Cl)cccc2Cl)nc1Cl | 51* | 2 | -4 | 0 | / | 1
Cc1ccc(/C=N/NC(=O)NC23CC4CC(CC(C4)C2)C3)o1 | / | 10* | / | -8 | -21 | /
O=C(c1cnc2sccn2c1=O)N(Cc1ccccc1)c1ccccn1 | 85* | 2 | 0 | -2 | / | 0
CC(C)NC(=O)CSc1nc(N)c(NC(=O)c2ccco2)c(=O)[nH]1 | -19 | -3 | 0 | -1 | 24 | 2
CCCCNS(=O)(=O)c1ccc2nc(SCC(=O)Nc3ccccc3Cl)[nH]c2c1 | 56* | 0 | 6 | -12 | / | 1
Cc1cc(C(=O)CN(Cc2ccc(F)cc2)S(=O)(=O)c2ccc3c(c2)OCCO3)c(C)n1C | 58* | 0 | -5 | -3 | 1 | 0
O=P(c1ccccc1)(c1ccccc1)c1ccc(O)cc1 | / | / | / | / | 13 | /
COC(=O)[C@]1(CC(C)C)N[C@H](c2ccc(-c3ccc(F)cc3)cc2)[C@@H]2C(=O)N(C)C(=O)[C@@H]21 | / | / | / | / | 13 | /
COc1cc(NC(=O)CCCl)cc(-n2cnnn2)c1 | 32 | -3 | 0 | -7 | 6 | 1
COc1ccc(NC(=O)Cn2cnc3c(cnn3C(C)(C)C)c2=O)cc1OC | -37 | -2 | 2 | -6 | -4 | 3
CC1CCCN(C(=O)CCCn2c(=S)[nH]c3ccccc3c2=O)C1 (stereo not drawn) | 9 | 9.7* | 3 | 3 | -30 | 0
CCOC(=O)c1ccc2nc(Nc3nc4ccc(F)cc4s3)sc2c1 | -282 | 1 | 1 | 1 | / | 1
